Measurements reported in ChEMBL document CHEMBL1221230, “Inhibition of eukaryotic translation elongation by cycloheximide and lactimidomycin” (Nat Chem Biol, 2010).
The source made the active and inactive calls. No cut-off for these calls is given here. Numbered stars: 1 amine (or outer) side, 2 acyl side, 3 side chain; on linkers, the order of the positions; unused ones are H or OH. Bridge positions count the residues as written; N and C are the ends. Square brackets hold non-standard residues; d marks the D form. Peptide text beside a SMILES is read from it. I, II: the chains in the order shown. Actinocin(1to9) = Cc1c2oc3c(C)ccc(C(=O)[*:2])c3nc-2c(C(=O)[*:1])c(N)c1=O; NMeV = CN[C@H](C(=O)O)C(C)C; Sar = CNCC(=O)O

Columns and labels:
HeLa [1] = experiment: Inhibition of protein synthesis in human HeLa cells assessed as [35S]cysteine/methionine utilization after 2 hrs by scintillation spectroscopy; format: functional, cell-based
In short: (§1)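 HeLa cells incubated 2 h with varying compound concentrations plus [³⁵S]cysteine/methionine (translation) or [³H]uridine (transcription). Protein synthesis: scintillation counting of TCA-precipitated protein on PVDF membrane. Transcription: scintillation counting of nucleic acids bound to GF/C glass fibre filter.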

Jurkat = experiment: Antiproliferative activity against human Jurkat cells assessed as incorporation of [3H]thymidine in nuclear DNA at 2.5 uM after 24 hrs by scintillation counting; format: functional, cell-based
In short: (§2)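 Each of three tumour cell lines incubated with compound at 2.5 μM for 24 h, then [³H]thymidine added to monitor DNA synthesis; initial proliferation screen.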

MDA-MB-231 = experiment: Antiproliferative activity against human MDA-MB-231 cells assessed as incorporation of [3H]thymidine in nuclear DNA at 2.5 uM after 24 hrs by scintillation counting; format: functional, cell-based; in short: as §2
HeLa [2] = experiment: Inhibition of transcriptional activity in human HeLa cells assessed as [3H]uridine utilization after 2 hrs by scintillation counting; format: functional, cell-based; in short: as §1
HeLa [3] = experiment: Antiproliferative activity against human HeLa cells assessed as incorporation of [3H]thymidine in nuclear DNA at 2.5 uM after 24 hrs by scintillation counting; format: functional, cell-based; in short: as §2
[4] = Inhibition of elF4A-mediated renilla luciferase translational activity at 200 to 2000 nM in presence of HCV IRES element
[5] = Inhibition of elF4A-mediated renilla luciferase translational activity at 100 to 200 nM in presence of HCV IRES element
[6] = Effect on peptidyl transfer assessed as [35S]methionyl-puromycin formation by TLC
Saccharomyces cerevisiae [7] = experiment: Antimicrobial activity against Saccharomyces cerevisiae BY108; format: functional, organism-based
In short: (§3)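 Four isogenic S. cerevisiae strain pairs, each differing only by presence or absence of cyh2, exposed to varying compound concentrations; growth read by optical density; IC50 derived per strain, resistance as ratio between paired strains.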

[8] = Inhibition of [32P]deacetylated phe-tRNA binding to 60S ribosome E-site by footprinting assay
Saccharomyces cerevisiae [9] = experiment: Fold resistance, ratio of IC50 for Saccharomyces cerevisiae BY740 expressing ribosomal protein cyh2 and harboring mutation in rpl28 to IC50 for Saccharomyces cerevisiae […]; format: functional; in short: as §3
Saccharomyces cerevisiae [10] = experiment: Fold resistance, ratio of IC50 for Saccharomyces cerevisiae BY724 expressing ribosomal protein cyh2 and harboring mutation in rpl28 to IC50 for Saccharomyces cerevisiae BY108; format: functional; in short: as §3
HEK-293T [11] = experiment: Effect on polyribosome profiling in human HEK293T cells assessed as depletion of polysomes at 50 uM after 30 mins by spectrophotometry; format: functional, cell-based
In short: (§4)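 HEK 293T cells treated 30 min with compound, then lysed; lysates centrifuged through 15–45% sucrose gradient to give polysome profiles.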

[12] = target: T1, Elongation factor 1-alpha 1 (Homo sapiens) (UniProt P68104); experiment: Inhibition of eEF1A-mediated tRNA binding to ternary complex at 200 uM after 10 mins by filtration binding assay
T1 sequence (whole entry): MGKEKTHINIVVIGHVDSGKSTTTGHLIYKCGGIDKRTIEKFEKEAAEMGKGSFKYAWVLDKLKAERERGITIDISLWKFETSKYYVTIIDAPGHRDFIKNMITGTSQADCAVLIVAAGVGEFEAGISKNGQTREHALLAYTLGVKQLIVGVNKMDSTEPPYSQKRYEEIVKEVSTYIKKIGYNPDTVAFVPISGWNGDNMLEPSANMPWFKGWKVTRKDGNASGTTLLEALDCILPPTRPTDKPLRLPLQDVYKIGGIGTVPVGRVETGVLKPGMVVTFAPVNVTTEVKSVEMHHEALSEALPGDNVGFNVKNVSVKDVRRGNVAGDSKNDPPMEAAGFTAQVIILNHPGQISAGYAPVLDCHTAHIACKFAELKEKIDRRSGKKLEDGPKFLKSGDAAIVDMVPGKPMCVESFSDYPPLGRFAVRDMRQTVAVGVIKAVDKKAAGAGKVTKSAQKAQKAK
In short: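 Ribosomes (89 pmol) in 20 mM HEPES pH 7.4, 100 mM KCl, 10 mM MgCl₂, 1 mM DTT with 200 ng poly(U), 2.2 μg eEF1A, 150 μM GDPNP and 200 μM compound, before 10 pmol [¹⁴C]Phe-tRNA^Phe added; 10 min at 37°C; nitrocellulose filtration, scintillation counting.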

[13] = target: Elongation factor 2 (Homo sapiens) (UniProt P13639); experiment: Inhibition of eEF2-mediated tRNA translocation assessed as induction of dipeptide accumulation by TLC
[14] = target: Elongation factor 2 (Homo sapiens) (UniProt P13639); experiment: Inhibition of eEF2-mediated tRNA translocation assessed as decrease in tripeptide (Met-Phe-Phe) formation by TLC
Saccharomyces cerevisiae [15] = experiment: Fold resistance, ratio of IC50 Saccharomyces cerevisiae J407alpha expressing ribosomal protein cyh2 and harboring mutation in rpl28 to IC50 for Saccharomyces cerevisiae J47alpha; format: functional; in short: as §3
HEK-293T [16] = experiment: Effect on polyribosome profiling in human HEK293T cells assessed as accumulation of 80S ribosomes at 100 uM after 30 mins by spectrophotometry; format: functional, cell-based; in short: as §4
[17] = Binding affinity to 60S ribosome E-site by footprinting assay
In short: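 DMS footprinting of salt-washed 80S ribosomes preincubated 5 min at room temperature with compound, DMS then 5 min at 37°C; rRNA primer extension with AMV reverse transcriptase and [α-³²P]TTP, sequencing gel. For K_D, 300 μl volume at 50 or 100 nM ribosomes titrated with increasing compound.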

Saccharomyces cerevisiae [18] = experiment: Antimicrobial activity against Saccharomyces cerevisiae JB281; format: functional, organism-based; in short: as §3
Saccharomyces cerevisiae [19] = experiment: Antimicrobial activity against Saccharomyces cerevisiae J47alpha; format: functional, organism-based; in short: as §3
Saccharomyces cerevisiae [20] = experiment: Antimicrobial activity against Saccharomyces cerevisiae BY686 expressing ribosomal protein cyh2 and harboring mutation in rpl28; format: functional, organism-based; in short: as §3
HEK-293T [21] = experiment: Effect on polyribosome profiling in human HEK293T cells assessed as depletion of polysomes at 100 uM after 30 mins by spectrophotometry; format: functional, cell-based; in short: as §4
Saccharomyces cerevisiae [22] = experiment: Antimicrobial activity against Saccharomyces cerevisiae BY724 expressing ribosomal protein cyh2 and harboring mutation in rpl28; format: functional, organism-based; in short: as §3
[23] = target: Elongation factor 2 (Homo sapiens) (UniProt P13639); experiment: Inhibition of eEF2-mediated tRNA translocation assessed as inhibition of phenylalanyl puromycin formation
In short: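 Set up as eEF1A binding assay but with GTP; 5 min at 37°C, compound added to 200 μM final, 5 min at room temperature, then eEF2, puromycin and GTP added; 10 min at 37°C; ethyl acetate-extractable phenylalanyl-puromycin counted by scintillation.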

Saccharomyces cerevisiae [24] = experiment: Fold resistance, ratio of IC50 for Saccharomyces cerevisiae BY686 expressing ribosomal protein cyh2 and harboring mutation in rpl28 to IC50 Saccharomyces cerevisiae JB503; format: functional; in short: as §3
[25] = Effect on polyribosome profiling assessed as accumulation of 80S ribosomes after 15 mins by scintillation spectroscopy; format: functional
In short: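 Capped [³²P]-labelled rabbit β-globin RNA incubated in rabbit reticulocyte lysate with compound for 15 min, then centrifuged through 10–35% sucrose gradient.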

Saccharomyces cerevisiae [26] = experiment: Antimicrobial activity against Saccharomyces cerevisiae J407alpha expressing ribosomal protein cyh2 and harboring mutation in rpl28; format: functional, organism-based; in short: as §3
Saccharomyces cerevisiae [27] = experiment: Antimicrobial activity against Saccharomyces cerevisiae JB503; format: functional, organism-based; in short: as §3
Saccharomyces cerevisiae [28] = experiment: Antimicrobial activity against Saccharomyces cerevisiae BY740 expressing ribosomal protein cyh2 and harboring mutation in rpl28; format: functional, organism-based; in short: as §3
Oryctolagus cuniculus = species: Oryctolagus cuniculus; experiment: Inhibition of translational activity in rabbit reticulocyte assessed as occurrence of ribosomal arrest at start codon at 10 mM by toeprinting assay; format: functional
In short: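 Labelled rabbit β-globin mRNA incubated in rabbit reticulocyte lysate with inhibitor; mixture centrifuged through sucrose gradient, 80S fractions taken to isolate stalled ribosomes; primer extended by AMV reverse transcriptase toward stalled ribosome to map arrest site.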

## C/C(=C\[C@H](C)C(=O)C[C@H](O)CC1CC(=O)NC(=O)C1)[C@@H]1OC(=O)CCCC/C=C/C=C\[C@@H]1C [2H LACTIMIDOMYCIN K]
HeLa [1]
  IC50: 98.5 nM
Jurkat
  Activity: inactive
MDA-MB-231
  Activity: inactive
HeLa [2]
  IC50: > 10000 nM
HeLa [3]
  Activity: inactive

## CC(/C=C/C(C)=C/[C@@H]1Cc2nc(cs2)[C@@H](C)C[C@@H](N)CC(=O)O[C@@H](C)C/C(C)=C/C=C\C(=O)O1)=C\CN(C)C
[4]
  inhibition: Active
[5]
  inhibition: Active

## CO[C@H]1/C=C/CC/C=C/C(=O)O[C@H]([C@H](C)C(=O)CCCC2CC(=O)NC(=O)C2)/C(C)=C\[C@@H](C)[C@@H]1O
HeLa [1]
  inhibition: inactive
Jurkat
  Activity: inactive
MDA-MB-231
  Activity: inactive
HeLa [3]
  Activity: inactive

## CO[C@@H](/C=C/CC/C=C/C(=O)O)[C@@H](O)[C@H](C)[C@@H](O)/C(C)=C/[C@H](C)C(=O)CCCC1CC(=O)NC(=O)C1
HeLa [1]
  inhibition: inactive
Jurkat
  Activity: inactive
MDA-MB-231
  Activity: inactive
HeLa [3]
  Activity: inactive

## CO[C@H]1/C=C/CC/C=C/C(=O)O[C@@H](/C(C)=C/[C@H](C)C(=O)CCCC2CC(=O)NC(=O)C2)[C@@H](C)[C@@H]1O [ISOMIGRASTATIN]
HeLa [1]
  IC50: 624 nM
  inhibition: Dose-dependent effect
Jurkat
  Activity: inactive
MDA-MB-231
  Activity: inactive
HeLa [2]
  IC50: > 10000 nM
HeLa [3]
  Activity: inactive

## CSC[S@@+]([O-])CC(CO)NC(=O)/C=C/c1c(C)[nH]c(=O)[nH]c1=O (stereo not given in full)
[6]
  Activity: Active

## Cc1c2oc3c(C)ccc(C(=O)N[C@@H]4C(=O)N[C@H](C(C)C)C(=O)N5CCC[C@H]5C(=O)N(C)CC(=O)N(C)[C@@H](C(C)C)C(=O)O[C@@H]4C)c3nc-2c(C(=O)N[C@@H]2C(=O)N[C@H](C(C)C)C(=O)N3CCC[C@H]3C(=O)N(C)CC(=O)N(C)[C@@H](C(C)C)C(=O)O[C@@H]2C)c(N)c1=O [DACTINOMYCIN] (I: T[dV]P[Sar][NMeV] / II: T[dV]P[Sar][NMeV]; ester I:1-I:C, II:1-II:C; linker I:N-II:N via Actinocin(1to9))
HeLa [1]
  IC50: 520 nM
  inhibition: Dose-dependent effect
HeLa [2]
  IC50: 262 nM

## CO[C@H]1/C=C/CC/C=C/C(=O)O[C@@H](/C(C)=C/[C@H](C)C(=O)/C=C/CC2CC(=O)NC(=O)C2)[C@@H](C)[C@@H]1O [DIDEHYDRO ISOMIGRASTATIN]
HeLa [1]
  IC50: 1910 nM
Jurkat
  Activity: inactive
MDA-MB-231
  Activity: inactive
HeLa [2]
  IC50: > 10000 nM
HeLa [3]
  Activity: inactive

## CO[C@@H](/C=C/CC/C=C/C(=O)O)[C@@H](O)[C@H](C)/C=C(\C)[C@H](O)[C@H](C)C(=O)CCCC1CC(=O)NC(=O)C1
Jurkat
  Activity: inactive
MDA-MB-231
  Activity: inactive
HeLa [3]
  Activity: inactive

## C[C@@H]1C[C@@H]([C@H](O)CC2CC(=O)NC(=O)C2)C(=O)[C@@H](C)C1 [CYCLOHEXIMIDE]
HeLa [1]
  IC50: 532 nM
  inhibition: Dose-dependent effect
Saccharomyces cerevisiae [7]
  IC50: 675 nM
[8]
  inhibition: inactive
Saccharomyces cerevisiae [9]
  Ratio IC50: 76.3
Saccharomyces cerevisiae [10]
  Ratio IC50: 77
HEK-293T [11]
  Activity: Active
[12]
  inhibition: inactive
[13]
  inhibition: Active
[14]
  inhibition: Active
Saccharomyces cerevisiae [15]
  Ratio IC50: 232.2
HEK-293T [16]
  Activity: inactive
[17]
  Activity: Dose-dependent effect
  Kd: 15 µM
Saccharomyces cerevisiae [18]
  IC50: 227 nM
Saccharomyces cerevisiae [19]
  IC50: 88 nM
Saccharomyces cerevisiae [20]
  IC50: 7.42 µM
HEK-293T [21]
  Activity: inactive
Saccharomyces cerevisiae [22]
  IC50: 52.1 µM
[23]
  inhibition: Active
HeLa [2]
  IC50: 2880 nM
Saccharomyces cerevisiae [24]
  Ratio IC50: 232.4
[25]
  Activity: Active
Saccharomyces cerevisiae [26]
  IC50: 20.5 µM
Saccharomyces cerevisiae [27]
  IC50: 32 nM
Saccharomyces cerevisiae [28]
  IC50: 17.3 µM
Oryctolagus cuniculus
  inhibition: inactive
